The values that follow come from ChEMBL document CHEMBL1151198, “A new antimalarial quassinoid from Simaba orinocensis” (J Nat Prod, 2004).

Values after ≈ are worked out from the molar mass of the structure shown. Active and inactive are the calls of the source. The calls are words filed in the database; no cut-off is given here.

In data set [1] the test system is HeLa. Kind of data set: Inhibition of translation in human HeLa cells at 10 uM by 35S-methionine metabolic labeling study. It is filed as functional, cell-based.
Data set [2] concerns HeLa. Kind of data set: Inhibition of protein synthesis in human HeLa cells assessed as translation at 10 uM by [35S]methionine metabolic labeling study. Format: functional. Also on record: scale not given: the % may be the effect or the level left.
Data set [3] concerns HeLa. Put plainly: Inhibition of protein synthesis in human HeLa cells at 10 uM by [35S]methionine metabolic labeling study. It is filed as functional.
The nature of data set [4]: Inhibition of protein biosynthesis in mouse Krebs cells assessed as firefly luciferase activity at 10 uM after 1 hr by translation assay relative to control. It is filed as functional. In short, it runs like this:
(§1)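 In vitro Krebs cell translation system read by firefly and renilla luciferase. Compounds at 10 or 2 µM; anisomycin 10 µM as reference and 0.5% DMSO as vehicle control. Values are average luciferase activity relative to control.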

A short description of data set [5]: Inhibition of protein biosynthesis in mouse Krebs cells assessed as renilla luciferase activity at 10 uM after 1 hr by translation assay relative to control. It is filed as functional. The gist of the method:
as §1

The subject of data set [6] is HeLa. Kind of data set: Inhibition of translation in human HeLa cells at 0.4 uM by 35S-methionine metabolic labeling study. It is filed as functional, cell-based.
A further data set deals with Leishmania donovani. Kind of data set: Antileishmanial activity against Leishmania donovani promastigotes after 48 hrs by alamar blue assay. Format: functional, organism-based. On the technique in general: The colour change of resazurin is a common sign of viable cells or microbes.
Data set [7] is described as follows: Inhibition of protein biosynthesis in mouse Krebs cells assessed as firefly luciferase activity at 0.4 uM after 1 hr by translation assay relative to control. Format: functional. In short, it runs like this: (§2)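 In vitro Krebs cell-extract translation system with firefly and Renilla luciferase read-outs, reported as average relative luciferase values. Compounds were tested at fixed concentrations (0.4–10 µM). DMSO (0.5%) served as vehicle control.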

Another data set has as its system SK-MEL. Kind of data set: Cytotoxicity against human SK-MEL cells after 48 hrs by neutral red staining. It is filed as functional, cell-based. The gist of the method:
(§3)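 Human tumour lines: SK-MEL (malignant melanoma), KB (epidermal carcinoma), BT-549 (ductal carcinoma) and SK-OV-3 (ovary carcinoma). Compounds tested up to a maximum of 10 µg/mL, with doxorubicin as reference. IC50 given in µg/mL as mean ± SEM of three determinations.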

In the next data set the test system is Vero. Put plainly: Cytotoxicity against african green monkey kidney Vero cells. Format: cell-based. The note with it: Chlorocebus sabaeus.
The nature of data set [8]: Inhibition of protein biosynthesis in mouse Krebs cells assessed as renilla luciferase activity at 2 uM after 1 hr by translation assay relative to control. It is filed as functional. In short, it runs like this:
as §1

The next data set deals with BT-549. Kind of data set: Cytotoxicity against human BT549 cells after 48 hrs by neutral red staining. It is filed as functional, cell-based. Particulars: BT-549, 48 h. The gist of the method: as §3
For data set [9], the system named is RAW264.7. Put plainly: Cytotoxicity against mouse RAW264.7 cells after 2 days by MTT assay. Format: cell-based. Particulars: RAW264.7, 48 h. The gist of the method: (§4)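 MTT viability assay, run on CHO-ICAM-1 cells and, separately, on RAW 264.7 cells. IC50 in µg/mL, mean ± SEM of three determinations.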
(Tetrazolium assays rely on reduction of a dye to a coloured formazan, in cell work by metabolically active cells.)

The target in data set [10] is Intercellular adhesion molecule (ICAM-1), Integrin alpha-L/beta-2 (Homo sapiens, UniProt P05107+P05362+P20701). Put plainly: Inhibition of LFA1/ICAM1-mediated adhesion of HL60 cells to CHO-ICAM1 cells. Format: cell-based, HL-60. The gist of the method:
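Secondary LFA-1/ICAM-1-mediated adhesion assay using HL-60 cells and CHO-ICAM-1 cells, with cytochalasin B as standard. IC50 in µg/mL, mean ± SEM of three determinations.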

For data set [11], the system named is HeLa. Kind of data set: Inhibition of protein synthesis in human HeLa cells assessed as translation at 2 uM by [35S]methionine metabolic labeling study. It is filed as functional. Also on record: scale not given: the % may be the effect or the level left.
Data set [12] relates to HeLa. Put plainly: Inhibition of protein synthesis in human HeLa cells at 2 uM by [35S]methionine metabolic labeling study. It is filed as functional.
Data set [13] is described as follows: Specific index, ratio of IC50 for human HL60 cells to MIC for LFA1/ICAM1. Format: functional, HL-60. In short, it runs like this:
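Index calculated as XTT-assay IC50 (µg/mL) divided by the MIC from the LFA-1/ICAM-1-mediated aggregation primary screen (µg/mL). XTT IC50 values are given as mean ± SEM of three determinations.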

For data set [14], the system named is Plasmodium falciparum. Put plainly: Antimalarial activity against chloroquine-sensitive Plasmodium falciparum D6 by LDH assay. It is filed as functional, organism-based.
A short description of data set [15]: Selectivity index, ratio of IC50 for african green monkey (Cercopithecus aethiops) Vero cells to IC50 for chloroquine-resistant Plasmodium falciparum W2. Format: toxicity, cell-based. Particulars: read-out: Ratio IC50.
The next data set deals with SK-OV-3. Kind of data set: Cytotoxicity against human SKOV3 cells after 48 hrs by neutral red staining. The note with it: SK-OV-3, 48 h. Format: functional, cell-based. In short, it runs like this:
as §3

In data set [16] the target is Intercellular adhesion molecule (ICAM-1), Integrin alpha-L/beta-2 (Homo sapiens) (UniProt P20701+P05362+P05107). Put plainly: Inhibition of LFA1/ICAM1-mediated HL60 cell aggregation. Format: cell-based. The note with it: HL-60. In short, it runs like this: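 Primary screen for LFA-1/ICAM-1-mediated cell aggregation run together with an XTT cell-proliferation read-out. Aggregation potency is reported as a minimum inhibitory concentration in µg/mL.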

Data set [17] is described as follows: Inhibition of protein biosynthesis in mouse Krebs cells assessed as firefly luciferase activity at 2 uM after 1 hr by translation assay relative to control. It is filed as functional. In short, it runs like this: as §1
For another data set, the system named is KB. Put plainly: Cytotoxicity against human KB cells after 48 hrs by neutral red staining. It is filed as functional, cell-based. In short, it runs like this: as §3
The subject of the next data set is CHO. Put plainly: Cytotoxicity against CHO cells transfected with ICAM1 by MTT assay. It is filed as cell-based. The note with it: Cricetulus griseus. In short, it runs like this: as §4
The next data set deals with HL-60. Put plainly: Cytotoxicity against human HL60 cells by XTT assay. Format: cell-based. In short, it runs like this: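 XTT proliferation read-out combined with the primary assay for inhibitors of LFA-1/ICAM-1-mediated cell aggregation. IC50 in µg/mL, mean ± SEM of three determinations.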
In data set [18] the test system is Plasmodium falciparum. Put plainly: Antimalarial activity against chloroquine-resistant Plasmodium falciparum W2 by LDH assay. It is filed as functional, organism-based.
A short description of data set [19]: Inhibition of protein biosynthesis in mouse Krebs cells assessed as renilla luciferase activity at 0.4 uM after 1 hr by translation assay relative to control. It is filed as functional. In short, it runs like this: as §2
Data set [20] in a line: Selectivity index, ratio of IC50 for african green monkey (Cercopithecus aethiops) Vero cells to IC50 for chloroquine-sensitive Plasmodium falciparum D6. Particulars: read-out: Ratio IC50. Format: toxicity, cell-based.
Data set [21] deals with RAW264.7. Kind of data set: Inhibition of iNOS production in LPS-activated mouse RAW264.7 cells after 20 hrs. The note with it: RAW264.7, 20 h. It is filed as functional, cell-based. In short, it runs like this: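 iNOS assay in RAW 264.7 cells, with L-NMMA, APDC and dexamethasone as reference inhibitors. IC50 in µg/mL, mean ± SEM of three determinations.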
The subject of data set [22] is HeLa. Kind of data set: Inhibition of translation in human HeLa cells at 2 uM by 35S-methionine metabolic labeling study. Format: functional, cell-based.

Sequence of Intercellular adhesion molecule (ICAM-1), Integrin alpha-L/beta-2 (P20701 whole entry): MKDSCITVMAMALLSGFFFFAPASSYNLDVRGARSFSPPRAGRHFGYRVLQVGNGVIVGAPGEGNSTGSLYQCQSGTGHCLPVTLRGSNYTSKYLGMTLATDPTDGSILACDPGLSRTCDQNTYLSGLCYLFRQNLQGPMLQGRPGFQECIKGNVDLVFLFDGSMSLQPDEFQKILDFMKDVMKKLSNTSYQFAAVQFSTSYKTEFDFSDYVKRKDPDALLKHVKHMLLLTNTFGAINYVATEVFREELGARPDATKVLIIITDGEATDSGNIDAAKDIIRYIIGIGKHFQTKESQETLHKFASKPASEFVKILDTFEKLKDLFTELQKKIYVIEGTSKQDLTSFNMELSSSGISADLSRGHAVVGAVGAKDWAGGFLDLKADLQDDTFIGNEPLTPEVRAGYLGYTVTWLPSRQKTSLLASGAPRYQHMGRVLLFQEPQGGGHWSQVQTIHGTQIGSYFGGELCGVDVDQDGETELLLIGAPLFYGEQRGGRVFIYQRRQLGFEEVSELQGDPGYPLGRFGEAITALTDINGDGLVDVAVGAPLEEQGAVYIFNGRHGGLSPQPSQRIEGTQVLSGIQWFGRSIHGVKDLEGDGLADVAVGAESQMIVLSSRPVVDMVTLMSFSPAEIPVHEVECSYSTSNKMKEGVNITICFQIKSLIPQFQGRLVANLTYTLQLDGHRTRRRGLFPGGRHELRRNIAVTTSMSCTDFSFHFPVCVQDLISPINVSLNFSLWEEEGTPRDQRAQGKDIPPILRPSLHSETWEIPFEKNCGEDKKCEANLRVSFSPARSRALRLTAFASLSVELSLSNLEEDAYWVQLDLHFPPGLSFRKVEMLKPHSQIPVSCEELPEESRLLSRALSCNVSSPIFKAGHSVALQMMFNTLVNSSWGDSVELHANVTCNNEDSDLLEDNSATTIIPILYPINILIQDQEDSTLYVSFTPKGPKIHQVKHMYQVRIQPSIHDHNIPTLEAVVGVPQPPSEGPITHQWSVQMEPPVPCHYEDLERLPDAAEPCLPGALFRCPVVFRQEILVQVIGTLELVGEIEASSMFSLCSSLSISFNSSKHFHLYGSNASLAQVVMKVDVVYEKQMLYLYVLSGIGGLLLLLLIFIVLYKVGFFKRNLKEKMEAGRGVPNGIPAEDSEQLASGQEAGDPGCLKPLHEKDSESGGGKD
Sequence of Intercellular adhesion molecule (ICAM-1), Integrin alpha-L/beta-2 (P05362 whole entry): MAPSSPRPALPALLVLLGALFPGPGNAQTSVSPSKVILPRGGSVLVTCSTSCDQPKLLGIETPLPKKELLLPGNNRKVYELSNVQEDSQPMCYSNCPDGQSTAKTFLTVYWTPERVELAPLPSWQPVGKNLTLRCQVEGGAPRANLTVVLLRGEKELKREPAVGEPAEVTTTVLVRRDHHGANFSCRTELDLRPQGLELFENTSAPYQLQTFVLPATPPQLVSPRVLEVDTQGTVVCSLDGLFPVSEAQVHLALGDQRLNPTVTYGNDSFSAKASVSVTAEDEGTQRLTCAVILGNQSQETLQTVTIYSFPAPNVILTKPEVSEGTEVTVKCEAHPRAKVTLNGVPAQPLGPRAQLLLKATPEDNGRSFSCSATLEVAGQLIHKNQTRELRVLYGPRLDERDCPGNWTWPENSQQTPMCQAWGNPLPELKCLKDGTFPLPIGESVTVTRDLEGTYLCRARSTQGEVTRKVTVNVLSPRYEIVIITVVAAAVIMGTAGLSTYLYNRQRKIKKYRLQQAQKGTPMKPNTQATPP
Sequence of Intercellular adhesion molecule (ICAM-1), Integrin alpha-L/beta-2 (P05107 whole entry): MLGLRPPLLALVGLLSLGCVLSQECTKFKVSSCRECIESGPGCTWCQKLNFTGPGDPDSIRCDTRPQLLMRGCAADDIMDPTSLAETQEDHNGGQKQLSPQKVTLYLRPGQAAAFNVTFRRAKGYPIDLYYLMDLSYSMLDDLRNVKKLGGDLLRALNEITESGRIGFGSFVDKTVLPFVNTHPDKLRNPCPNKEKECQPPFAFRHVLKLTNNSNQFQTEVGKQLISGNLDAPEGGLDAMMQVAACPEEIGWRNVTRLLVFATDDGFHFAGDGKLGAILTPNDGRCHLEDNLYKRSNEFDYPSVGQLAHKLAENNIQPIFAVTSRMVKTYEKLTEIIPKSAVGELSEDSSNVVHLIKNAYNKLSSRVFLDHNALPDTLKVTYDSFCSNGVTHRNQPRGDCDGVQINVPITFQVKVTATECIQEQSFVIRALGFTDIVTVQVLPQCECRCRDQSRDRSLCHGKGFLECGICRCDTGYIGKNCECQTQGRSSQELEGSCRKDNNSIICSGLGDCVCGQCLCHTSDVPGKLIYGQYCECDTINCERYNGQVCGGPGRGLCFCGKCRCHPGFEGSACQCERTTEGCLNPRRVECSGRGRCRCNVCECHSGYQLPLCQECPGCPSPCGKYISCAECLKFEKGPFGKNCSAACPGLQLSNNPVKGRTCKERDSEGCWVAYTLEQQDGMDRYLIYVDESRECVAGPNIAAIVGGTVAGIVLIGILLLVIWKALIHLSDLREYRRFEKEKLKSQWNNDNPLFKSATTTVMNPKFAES

In the case of `COc1ccc(C[C@H]2NC[C@H](O)[C@H]2OC(C)=O)cc1` [ANISOMYCIN], the outcome in the data set with HeLa [1] was Active. Further, the Activity is reported as 0% with HeLa [2], less than 0.01 in data set [4] and less than 0.01 in [5]. Further, the inhibition at 10 µM with HeLa [3] was 98.5%.

For `CC[C@@H](C)C(=O)O[C@H]1C(=O)O[C@@H]2C[C@H]3C(C)=CC(=O)[C@@H](O)[C@]3(C)[C@H]3[C@@H](O)[C@H](O)[C@]4(C)OC[C@]32[C@@H]14` [SIMALIKALACTONE D], the outcome with HeLa [6] and in the data set on HeLa [22] was Active. The IC50 in the data set with Leishmania donovani is 0.035 µg/mL (≈ 0.0731 µM); in the data set on SK-MEL, 0.28 µg/mL (≈ 0.585 µM); in the data set on Vero, 2.3 µg/mL (≈ 4.81 µM); in the data set on BT-549, 0.3 µg/mL (≈ 0.627 µM); with RAW264.7 [9], 0.08 µg/mL (≈ 0.167 µM); in data set [10] it was greater than 52.2 µM. For the same molecule, the IC50 came out at 0.003 µg/mL (≈ 0.00627 µM) in the data set on Plasmodium falciparum [14]; 0.3 µg/mL (≈ 0.627 µM) in the data set on SK-OV-3; 1 µg/mL (≈ 2.09 µM) with KB; 0.032 µg/mL (≈ 0.0669 µM) in the data set with CHO; 0.025 µg/mL (≈ 0.0522 µM) with HL-60; 0.00367 µg/mL (≈ 0.00767 µM) with Plasmodium falciparum [18]. Besides, it took 0.76 µg/mL (≈ 1.59 µM) to reach half-maximal inhibition in the data set on RAW264.7 [21] (IC50). Moreover, in the data set with Leishmania donovani, the IC90 came to 0.2 µg/mL (≈ 0.418 µM). The Activity is 0.17 in [7]; 0.09 in [8]; 1.5% in the data set with HeLa [11]; 0.05 in data set [17]; 0.25 in data set [19]. This molecule gave an inhibition at 2 µM in the data set with HeLa [12] of 98.5%. Further, the Ratio in [13] came out at 2.5. The selectivity ratio in [15] stood at 613; in [20], 750. In [16], this molecule displayed an MIC of 0.01 µg/mL (≈ 0.0209 µM).

A word on the inhibition: it is the change of the read-out against control, counted positive when it falls. Broadly, the IC50 is the concentration needed to halve the response being measured. For orientation: IC90 means the concentration needed for an effect of 90%.
